Assay results: ChEMBL document CHEMBL4038305, “Benzoxaborole Antimalarial Agents. Part 5. Lead Optimization of Novel Amide Pyrazinyloxy Benzoxaboroles and Identification of a Preclinical Candidate” (J Med Chem, 2017)

Tests used:
[1] = tested on: Plasmodium berghei; experiment: Antimalarial activity against Plasmodium berghei infected in Swiss Webster mouse assessed as mouse survival rate at 3.7 mg/kg administered once daily via oral gavage for 4 consecutive days beginning 1 hr after infection measured on day 5 post infection relative to control; type: functional
Method in brief: (§1)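 P. berghei-infected erythrocytes taken from a previously infected mouse were injected intraperitoneally. Oral dosing, once daily for 4 consecutive days, began 1 h after infection, in polyethylene glycol 300/propylene glycol/water (55/25/20 by weight). Chloroquine at 30 mg/kg was the positive control, with a vehicle-only group. Percent survival was recorded daily from day 4 to day 20.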

[2] = tested on: Plasmodium berghei; experiment: Antimalarial activity against Plasmodium berghei infected in Swiss Webster mouse assessed as mouse survival rate at 100 mg/kg administered once daily via oral gavage for 4 consecutive days beginning 1 hr after infection measured on day 12 post infection relative to control; type: functional
Method in brief: (§2)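 Mice given an intraperitoneal injection of P. berghei-infected erythrocytes taken from a previously infected animal. Oral dosing once daily for 4 consecutive days, starting 1 h after infection. Vehicle: polyethylene glycol 300/propylene glycol/water (weight ratio 55/25/20). Percent survival recorded daily from day 4 to day 20. Chloroquine 30 mg/kg and vehicle-only groups served as controls.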

[3] = tested on: Plasmodium berghei; experiment: Antimalarial activity against Plasmodium berghei infected in Swiss Webster mouse assessed as mouse survival rate at 100 mg/kg administered once daily via oral gavage for 4 consecutive days beginning 1 hr after infection measured on day 10 post infection relative to control; type: functional; method in brief: as §2
[4] = tested on: Plasmodium falciparum; experiment: Antimalarial activity against chloroquine-sensitive Plasmodium falciparum 3D7 infected in human erythrocytes assessed as reduction in [3H]-hypoxanthine incorporation preincubated for 24 hrs followed by [3H]-hypoxanthine addition measured after 24 hrs by scintillation counting method; type: functional, cell-based
Method in brief: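 P. falciparum 3D7 cultures were exposed to the compound for 48 h, with atovaquone as the reference control. IC50 was taken from three replicates.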

[5] = tested on: Plasmodium berghei; experiment: Antimalarial activity against Plasmodium berghei infected in Swiss Webster mouse assessed as mouse survival rate at 33 mg/kg administered once daily via oral gavage for 4 consecutive days beginning 1 hr after infection measured on day 11 post infection relative to control; type: functional; method in brief: as §1
[6] = tested on: Plasmodium berghei; experiment: Antimalarial activity against Plasmodium berghei infected in Swiss Webster mouse assessed as mouse survival rate at 11 mg/kg administered once daily via oral gavage for 4 consecutive days beginning 1 hr after infection measured on day 7 post infection relative to control; type: functional; method in brief: as §1
[7] = Terminal half life in CD1 mouse at 5 mg/kg, po via gavage by HPLC/MS analysis; type: ADME, organism-based; conditions: in vivo, read-out: beta t1/2 (converted)
Method in brief: (§3)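 Female CD-1 mice, male SD rats or beagle dogs given 5 mg/kg by iv injection or oral gavage. Formulation was PEG300/propylene glycol/water 55/25/20, pH 6. Blood samples analysed by HPLC–MS/MS; parameters include AUC0-inf extrapolated to infinity and terminal half-life.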

[8] = tested on: Plasmodium berghei; experiment: Antimalarial activity against Plasmodium berghei infected in Swiss Webster mouse assessed as mouse survival rate at 100 mg/kg administered once daily via oral gavage for 4 consecutive days beginning 1 hr after infection measured on day 4 post infection relative to control; type: functional; method in brief: as §2
[9] = tested on: Plasmodium berghei; experiment: Antimalarial activity against Plasmodium berghei infected in Swiss Webster mouse assessed as mouse survival rate at 11 mg/kg administered once daily via oral gavage for 4 consecutive days beginning 1 hr after infection measured on day 9 post infection relative to control; type: functional; method in brief: as §1
[10] = tested on: Plasmodium berghei; experiment: Antimalarial activity against Plasmodium berghei infected in Swiss Webster mouse assessed as mouse survival rate at 1.2 mg/kg administered once daily via oral gavage for 4 consecutive days beginning 1 hr after infection measured on day 5 post infection relative to control; type: functional; method in brief: as §2
[11] = tested on: Plasmodium berghei; experiment: Antimalarial activity against Plasmodium berghei infected in Swiss Webster mouse assessed as mouse survival rate at 11 mg/kg administered once daily via oral gavage for 4 consecutive days beginning 1 hr after infection measured on day 5 post infection relative to control; type: functional; method in brief: as §1
[12] = tested on: Plasmodium berghei; experiment: Antimalarial activity against Plasmodium berghei infected in Swiss Webster mouse assessed as mouse survival rate at 1.2 mg/kg administered once daily via oral gavage for 4 consecutive days beginning 1 hr after infection measured on day 7 post infection relative to control; type: functional; method in brief: as §2
[13] = tested on: Plasmodium berghei; experiment: Antimalarial activity against Plasmodium berghei infected in Swiss Webster mouse assessed as mouse survival rate at 0.4 mg/kg administered once daily via oral gavage for 4 consecutive days beginning 1 hr after infection measured on day 4 post infection relative to control; type: functional; method in brief: as §2
[14] = tested on: Plasmodium berghei; experiment: Antimalarial activity against Plasmodium berghei infected in Swiss Webster mouse assessed as mouse survival rate at 100 mg/kg administered once daily via oral gavage for 4 consecutive days beginning 1 hr after infection measured on day 9 post infection relative to control; type: functional; method in brief: as §2
[15] = Terminal half life in CD1 mouse at 5 mg/kg, iv by HPLC/MS analysis; type: ADME, organism-based; conditions: in vivo, read-out: beta t1/2 (converted); method in brief: as §3
[16] = tested on: Plasmodium berghei; experiment: Antimalarial activity against Plasmodium berghei infected in Swiss Webster mouse assessed as mouse survival rate at 0.4 mg/kg administered once daily via oral gavage for 4 consecutive days beginning 1 hr after infection measured on day 5 post infection relative to control; type: functional; method in brief: as §2
[17] = tested on: Plasmodium berghei; experiment: Antimalarial activity against Plasmodium berghei infected in Swiss Webster mouse assessed as mouse survival rate at 0.1 mg/kg administered once daily via oral gavage for 4 consecutive days beginning 1 hr after infection measured on day 7 post infection relative to control; type: functional; method in brief: as §2
[18] = tested on: Plasmodium berghei; experiment: Antimalarial activity against Plasmodium berghei infected in Swiss Webster mouse assessed as mouse survival rate at 100 mg/kg administered once daily via oral gavage for 4 consecutive days beginning 1 hr after infection measured on day 8 post infection relative to control; type: functional; method in brief: as §2
[19] = tested on: Plasmodium berghei; experiment: Antimalarial activity against Plasmodium berghei infected in Swiss Webster mouse assessed as mouse survival rate at 33 mg/kg administered once daily via oral gavage for 4 consecutive days beginning 1 hr after infection measured on day 13 post infection relative to control; type: functional; method in brief: as §1
[20] = tested on: Plasmodium berghei; experiment: Antimalarial activity against Plasmodium berghei infected in Swiss Webster mouse assessed as mouse survival rate at 0.4 mg/kg administered once daily via oral gavage for 4 consecutive days beginning 1 hr after infection measured on day 6 post infection relative to control; type: functional; method in brief: as §2
[21] = tested on: Plasmodium berghei; experiment: Antimalarial activity against Plasmodium berghei infected in Swiss Webster mouse assessed as mouse survival rate at 0.4 mg/kg administered once daily via oral gavage for 4 consecutive days beginning 1 hr after infection measured on day 7 post infection relative to control; type: functional; method in brief: as §2
[22] = tested on: Plasmodium falciparum; experiment: Antimalarial activity against chloroquine-resistant Plasmodium falciparum W2 infected in human erythrocytes after 48 hrs by YOYO-1 dye based flow cytometric analysis; type: functional, cell-based; conditions: W2, 48 h
Method in brief: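 P. falciparum W2 cultures were exposed to the compound for 48 h, with artemisinin and chloroquine as reference controls. IC50 was taken from two independent replicates.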

[23] = tested on: Plasmodium berghei; experiment: Antimalarial activity against Plasmodium berghei infected in Swiss Webster mouse assessed as mouse survival rate at 0.1 mg/kg administered once daily via oral gavage for 4 consecutive days beginning 1 hr after infection measured on day 6 post infection relative to control; type: functional; method in brief: as §2
[24] = tested on: Plasmodium berghei; experiment: Antimalarial activity against Plasmodium berghei infected in Swiss Webster mouse assessed as mouse survival rate at 100 mg/kg administered once daily via oral gavage for 4 consecutive days beginning 1 hr after infection measured on day 13 post infection relative to control; type: functional; method in brief: as §2
[25] = Metabolic stability in human hepatocytes at 22 uM after 44 hrs; type: ADME, cell-based, Hepatocyte

Cc1c(Oc2cnc(C(=O)N3CC(C)(O)C3)cn2)ccc2c1B(O)OC2
survival at 3.7 mg/kg [1]: 100% | survival at 100 mg/kg [2]: 100% | survival at 100 mg/kg [3]: 100% | IC50 [4]: 43 nM | survival at 33 mg/kg [5]: 100% | survival at 11 mg/kg [6]: 100% | half-life [7]: 6.8 h | survival at 100 mg/kg [8]: 100% | survival at 11 mg/kg [9]: 0% | survival at 1.2 mg/kg [10]: 100% | survival at 11 mg/kg [11]: 100% | survival at 1.2 mg/kg [12]: 0% | survival at 0.4 mg/kg [13]: 100% | survival at 100 mg/kg [14]: 100% | half-life [15]: 7.1 h | survival at 0.4 mg/kg [16]: 100% | survival at 0.1 mg/kg [17]: 0% | survival at 100 mg/kg [18]: 100% | survival at 33 mg/kg [19]: 100% | survival at 0.4 mg/kg [20]: 100% | survival at 0.4 mg/kg [21]: 0% | IC50 [22]: 32.6 nM | survival at 0.1 mg/kg [23]: 100% | survival at 100 mg/kg [24]: 100% | Stability [25]: Stable
